Source: ChEMBL document CHEMBL1153046, “Synthesis and antitumor activity of substituted triazolo[4,3-a]pyrimidin-6-sulfonamide with an incorporated thiazolidinone moiety” (2009)

Columns and labels:
Assay type in all cases: functional
HCC 2998 = experiment: Growth inhibition of human HCC2998 cells after 48 hrs by sulforhodamine B assay; conditions: HCC 2998, 48 h
Method in brief: (§1)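 NCI 60-cell-line panel. Cells are grown in RPMI1640 with 5% fetal calf serum and 2 mM L-glutamine, seeded at a density set by growth characteristics, and preincubated 24 h. Compound is tested at a minimum of five concentrations at 10-fold dilution, with 48 h continuous exposure. Viability is read by sulforhodamine B protein assay. GI50, TGI and LC50 come from dose-response curves.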

HOP-92 = experiment: Growth inhibition of human HOP92 cells after 48 hrs by sulforhodamine B assay; conditions: HOP-92, 48 h; method in brief: as §1
HCT-15 = experiment: Growth inhibition of human HCT15 cells after 48 hrs by sulforhodamine B assay; conditions: HCT-15, 48 h; method in brief: as §1
SF-268 = experiment: Growth inhibition of human SF268 cells after 48 hrs by sulforhodamine B assay; conditions: SF-268, 48 h; method in brief: as §1
NCI-H322M = experiment: Growth inhibition of human NCI-H322M cells after 48 hrs by sulforhodamine B assay; method in brief: as §1
LOX IMVI = experiment: Growth inhibition of human LOXIMVI cells after 48 hrs by sulforhodamine B assay; method in brief: as §1
786-0 = experiment: Growth inhibition of human 786-0 cells after 48 hrs by sulforhodamine B assay; conditions: 786-0, 48 h; method in brief: as §1
SK-MEL-28 = experiment: Growth inhibition of human SK-MEL-28 cells after 48 hrs by sulforhodamine B assay; conditions: SK-MEL-28, 48 h; method in brief: as §1
NCI-H460 = experiment: Growth inhibition of human NCI-H460 cells after 48 hrs by sulforhodamine B assay; conditions: NCI-H460, 48 h; method in brief: as §1
SK-MEL-2 = experiment: Growth inhibition of human SK-MEL-2 cells after 48 hrs by sulforhodamine B assay; conditions: SK-MEL-2, 48 h; method in brief: as §1
HT-29 = experiment: Growth inhibition of human HT-29 cells after 48 hrs by sulforhodamine B assay; conditions: HT-29, 48 h; method in brief: as §1
UACC-62 = experiment: Growth inhibition of human UACC62 cells after 48 hrs by sulforhodamine B assay; conditions: UACC-62, 48 h
Method in brief: (§2)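 NCI 60-cell-line panel (nine cancer types), with cells grown in RPMI1640 plus 5% fetal calf serum and 2 mM L-glutamine. Cells are seeded at a density that depends on the line and preincubated 24 h. Compounds are then applied at a minimum of five 10-fold dilutions over a 5-log range with 48 h continuous exposure. Viability is read by SRB protein assay, and GI50 is derived from dose-response curves in units of 10^-5 M.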

OVCAR-8 = experiment: Growth inhibition of human OVCAR8 cells after 48 hrs by sulforhodamine B assay; conditions: OVCAR-8, 48 h; method in brief: as §1
MOLT-4 = experiment: Growth inhibition of human MOLT4 cells after 48 hrs by sulforhodamine B assay; conditions: MOLT-4, 48 h; method in brief: as §1
SK-MEL-5 = experiment: Growth inhibition of human SK-MEL-5 cells after 48 hrs by sulforhodamine B assay; conditions: SK-MEL-5, 48 h; method in brief: as §1
NCI-H23 = experiment: Growth inhibition of human NCI-H23 cells after 48 hrs by sulforhodamine B assay; conditions: NCI-H23, 48 h; method in brief: as §1
SK-OV-3 = experiment: Growth inhibition of human SKOV3 cells after 48 hrs by sulforhodamine B assay; conditions: SK-OV-3, 48 h; method in brief: as §1
MDA-MB-231 = experiment: Growth inhibition of human MDA-MB-231 cells after 48 hrs by sulforhodamine B assay; conditions: MDA-MB-231, 48 h; method in brief: as §1
HOP-62 = experiment: Growth inhibition of human HOP62 cells after 48 hrs by sulforhodamine B assay; conditions: HOP-62, 48 h; method in brief: as §1
OVCAR-4 = experiment: Growth inhibition of human OVCAR4 cells after 48 hrs by sulforhodamine B assay; conditions: OVCAR-4, 48 h; method in brief: as §1
MCF7 = experiment: Antiproliferative activity against human MCF7 cells assessed as cell growth at 100 uM after 48 hrs by alamar blue assay; conditions: MCF7, 48 h, read-out: Activity
Method in brief: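 NCI three-cell-line primary screen. Cells are seeded and preincubated in microtiter plates. Compound is added at a single 10^-4 M concentration and cultures are incubated 48 h. The end-point is read with alamar blue. Results are given as percent growth relative to untreated control cells.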

OVCAR-3 = experiment: Growth inhibition of human OVCAR-3 cells after 48 hrs by sulforhodamine B assay; conditions: OVCAR-3, 48 h; method in brief: as §1
A549 = experiment: Growth inhibition of human A549 cells after 48 hrs by sulforhodamine B assay; conditions: A549, 48 h; method in brief: as §1
SNB-75 = experiment: Growth inhibition of human SNB75 cells after 48 hrs by sulforhodamine B assay; conditions: SNB-75, 48 h; method in brief: as §2
SF-539 = experiment: Growth inhibition of human SF539 cells after 48 hrs by sulforhodamine B assay; conditions: SF-539, 48 h; method in brief: as §1
NCI-H226 = experiment: Growth inhibition of human NCI-H226 cells after 48 hrs by sulforhodamine B assay; conditions: NCI-H226, 48 h; method in brief: as §1
[1] = Growth inhibition of human […] cells after 48 hrs by sulforhodamine B assay; method in brief: as §1
[2] = read-out: LC50 (the source's name)

COc1ccc(/C=N/c2nc3[nH]nc(C)n3c(=O)c2S(=O)(=O)NN2C(=O)C(CN3CCOCC3)SC2c2cccs2)cc1 (configuration not stated)
GI50 (HCC 2998): 3.96 µM | LC50 (HCC 2998): 64.8 µM | TGI (HCC 2998): 31.3 µM | GI50 (HOP-92): 12.4 µM | LC50 (HOP-92): > 100 µM | TGI (HOP-92): > 100 µM | GI50 (HCT-15): 4.52 µM | TGI (HCT-15): 71.7 µM | GI50 (SF-268): 18.5 µM | TGI (SF-268): > 100 µM | CC50 (SF-268; [2]): > 100 µM | GI50 (NCI-H322M): 56.9 µM | TGI (NCI-H322M): > 100 µM | GI50 (LOX IMVI): 8.97 µM | TGI (LOX IMVI): > 100 µM | GI50 (786-0): 5.82 µM | TGI (786-0): > 100 µM | CC50 (786-0; [2]): > 100 µM | GI50 (SK-MEL-28): 82.1 µM | TGI (SK-MEL-28): > 100 µM | GI50 (NCI-H460): 5.32 µM | TGI (NCI-H460): > 100 µM | GI50 (SK-MEL-2): 8.3 µM | LC50 (concentration killing 50% of cells) (SK-MEL-2): > 100 µM | TGI (SK-MEL-2): 81.9 µM | GI50 (HT-29): 19.4 µM | GI50 (UACC-62): 3.7 µM | TGI (UACC-62): 31.4 µM | CC50 (UACC-62; [2]): > 100 µM | GI50 (OVCAR-8): 60.6 µM | TGI (OVCAR-8): > 100 µM | GI50 (MOLT-4): 4.08 µM | TGI (MOLT-4): 40.6 µM | CC50 (MOLT-4; [2]): > 100 µM | GI50 (SK-MEL-5): 3.71 µM | TGI (SK-MEL-5): 24 µM | CC50 (SK-MEL-5; [2]): > 100 µM | GI50 (NCI-H23): 44.5 µM | TGI (NCI-H23): > 100 µM | GI50 (SK-OV-3): 20.2 µM | TGI (SK-OV-3): > 100 µM | GI50 (MDA-MB-231): 11.7 µM | LC50 (50% lethal concentration) (MDA-MB-231): > 100 µM | TGI (MDA-MB-231): 56.1 µM | GI50 (HOP-62): 13.9 µM | LC50 (HOP-62): > 100 µM | TGI (HOP-62): > 100 µM | GI50 (OVCAR-4): > 100 µM | LC50 (OVCAR-4): > 100 µM | TGI (OVCAR-4): > 100 µM | growth at 100 µM (MCF7): 24% | GI50 (OVCAR-3): 3.6 µM | LC50 (concentration killing 50% of cells) (OVCAR-3): > 100 µM | TGI (OVCAR-3): > 100 µM | GI50 (A549): 19.1 µM | TGI (A549): > 100 µM | GI50 (SNB-75): 35.5 µM | TGI (SNB-75): > 100 µM | GI50 (SF-539): 7.24 µM | LC50 (SF-539): > 100 µM | TGI (SF-539): 30.4 µM | GI50 (NCI-H226): 24.5 µM | LC50 (concentration killing 50% of cells) (NCI-H226): > 100 µM | TGI (NCI-H226): > 100 µM | GI50 [1]: 3.86 µM | TGI [1]: 26.2 µM | CC50 [1, 2]: > 100 µM
